Results published in ChEMBL document CHEMBL1122805, “Structure-activity relationships of sparsomycin and its analogues. Octylsparsomycin: the first analogue more active than sparsomycin” (1984).
≈ marks a conversion by molar mass, not a printed value. Calls of active or inactive are those of the source. The rule behind the calls is not given here.

What follows are molecules tested on L1210 (assay: In vitro cytostatic activity and inhibition of leukemia L1210 cells. The dose causing 50% of inhibition of colony formation (ID50) relative to untreated control cells; NA-Not Active). Details: Mus musculus.
Assay type: functional, cell-based
Outline: (§1)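 Mouse leukemia L1210 cells taken from suspension culture; 100 cells plated per dish in soft agar medium (Dulbecco's with 20% horse serum, 2-mercaptoethanol, L-asparagine, DEAE-dextran, 0.3% agar) containing compound at several concentrations. Continuous exposure 8 days, 37 °C, 10% CO2, humidified. Colonies counted; ID50 from dose-effect curves versus untreated controls. Highest dose tested 100 μg/mL.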

SMILES | ID50
CSC[S@+]([O-])C[C@@H](CO)NC(=O)/C=C/c1c(C)nc(O)nc1O | inactive
CSCSC[C@@H](CO)NC(=O)/C=C/c1c(C)nc(O)nc1O | inactive
CSC[S@@+]([O-])C[C@@H](CO)NC(=O)/C=C/c1c(C)[nH]c(=O)[nH]c1=O | inactive
Cc1nc(O)nc(O)c1/C=C/C(=O)N[C@H](CO)CSC[S+](C)[O-] (some centres undefined) | inactive

The molecules below were run on L1210 (assay: In vitro cytostatic activity and inhibition of leukemia L1210 cells. The dose causing 50% of inhibition of colony formation (ID50) relative to untreated control cells). Details: Mus musculus, read-out: ID50 (the source's name).
Assay type: functional
Outline: as §1

IC50 [mg/L] | SMILES
0.15 (≈ 0.415 µM) | CSC[S@+]([O-])C[C@H](CO)NC(=O)/C=C/c1c(C)[nH]c(=O)[nH]c1=O
2.1 (≈ 5.81 µM) | CSC[S@@+]([O-])C[C@H](CO)NC(=O)/C=C/c1c(C)[nH]c(=O)[nH]c1=O
0.05 (≈ 0.109 µM) | CCCCCCCCSC[S+]([O-])C[C@H](CO)NC(=O)/C=C/c1c(C)nc(O)nc1O (some centres undefined)
66 (≈ 183 µM) | Cc1nc(O)nc(O)c1/C=C/C(=O)N[C@@H](CO)CSC[S+](C)[O-] (some centres undefined)
4.4 (≈ 12.7 µM) | CSCSC[C@H](CO)NC(=O)/C=C/c1c(C)nc(O)nc1O
